Test results published in ChEMBL document CHEMBL3797028, “Novel S1P1 receptor agonists - Part 4: Alkylaminomethyl substituted aryl head groups” (Eur J Med Chem, 2016).
Activity calls are given as the source filed them. No cut-off for these calls is given here.

Assays:
[1] = test system: Rattus norvegicus; experiment: Change in circulating lymphocyte count in Wistar rat at 10 mg/kg administered as single dose through oral gavage after 6 hrs relative to control; type: functional
Summary of the method: (§1)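 Male Wistar rats (RccHan:WIST; n = 6) were given a single oral gavage dose of compound in DMSO plus 7.5% succinylated gelatine (final 5% DMSO). Blood lymphocytes were counted just before dosing and at later timepoints. Percent change was calculated per animal relative to the pre-dose value and compared with a vehicle-treated group, reported as the mean. A ±15% change was treated as baseline, and a reduction of about 60% or more as maximal.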

[2] = molecular target: Sphingosine 1-phosphate receptor 3 (Homo sapiens, UniProt Q99500); experiment: Agonist activity at human recombinant S1PR3 expressed in CHO cell membranes assessed as [35S]GTPgammaS binding preincubated for 30 mins followed by [35S]GTPgammaS addition measured after 1 hr by topcount analysis; type: functional
Summary of the method: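 Membranes from CHO cells expressing recombinant human S1P1 or S1P3 were used. Buffer was 20 mM Hepes pH 7.4, 100 mM NaCl, 5 mM MgCl2, 0.1% fatty-acid-free BSA, 2.5% DMSO and 50 pM 35S-GTPgammaS. GDP was […] for S1P3. Compound was preincubated 30 min at rt, then incubated 1 h at rt with 35S-GTPgammaS. Bound label was collected by filtration and counted. Specific binding was taken against 10 uM S1P. EC50 was the 50%-of-specific-binding concentration, reported as the geometric mean of at least three independent duplicate runs.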

[3] = molecular target: T1, Sphingosine 1-phosphate receptor 1 (Homo sapiens, UniProt P21453); experiment: Agonist activity at human recombinant S1PR1 expressed in CHO cell membranes assessed as [35S]GTPgammaS binding preincubated for 30 mins followed by [35S]GTPgammaS addition measured after 1 hr by topcount analysis
[4] = Distribution coefficient, log D between 1-octonol and phosphate buffer at pH 7; type: physicochemical; conditions: 1-octanol/phosphate buffer
Summary of the method: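 Partition was between 1-octanol and phosphate buffer at pH 7.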

[5] = Selectivity ratio of EC50 for human recombinant S1PR3 expressed in CHO cell membranes to EC50 for human recombinant S1PR1 expressed in CHO cell membranes; type: cell-based
Summary of the method: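 Compound and membranes are pre-incubated 30 min at rt, then incubated 1 h at rt, filtered and counted. EC50 is the concentration giving 50% of S1P-defined specific binding, as the geometric mean of ≥3 independent duplicate runs. Ratio = EC50 S1PR3/EC50 S1PR1.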

[6] = test system: Rattus norvegicus; experiment: Change in circulating lymphocyte count in Wistar rat at 10 mg/kg administered as single dose through oral gavage after 24 hrs relative to control; type: functional; summary of the method: as §1
[7] = Drug recovery in Wistar rat liver microsomes incubated for 6 hrs by LC-MS/MS based equilibrium dialysis method; type: ADME; conditions: read-out: Drug recovery
Summary of the method: (§2)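 Rapid equilibrium dialysis was run on a shaker for 6 h at 37 °C. The donor side held rat plasma (pH 7.2–7.6) or 1 mg/mL rat liver microsomes in phosphate buffer pH 7.4. The receiver side held phosphate buffer pH 7.4. Both sides were measured by LC-MS/MS to give free fraction and recovery.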

[8] = test system: Rattus norvegicus; experiment: Change in circulating lymphocyte count in Wistar rat at 10 mg/kg administered as single dose through oral gavage after 3 hrs relative to control; type: functional; summary of the method: as §1
[9] = Apparent intrinsic clearance in Wistar rat liver microsomes at 1 uM after 2.5 to 15 mins by LC-MS/MS analysis in presence of NADPH; type: ADME; conditions: read-out: CLH(app)
Summary of the method: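 Compound at 1 uM starting concentration was depleted by 0.5 mg/mL rat liver microsomes in 100 mM sodium phosphate pH 7.4 at 37 °C, with shaking under air. Reactions were started with an NADPH-regenerating system. Samples were taken at 0, 2.5, 5, 10 and 15 min, quenched in ice-cold methanol and analysed by LC-MS/MS. CLint,app came from first-order decay fitting.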

[10] = test system: Liver microsome; experiment: Unbound fraction corrected apparent intrinsic clearance in Wistar rat liver microsomes at 1 uM after 2.5 to 15 mins by LC-MS/MS analysis in presence of NADPH; type: ADME
Summary of the method: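 Apparent CLint was measured by microsomal substrate depletion: 1 uM start, 0.5 mg/mL rat liver microsomes, pH 7.4, 37 °C, NADPH-regenerating system, sampling 0–15 min, LC-MS/MS. It was then divided by the unbound microsomal fraction, which was determined by rapid equilibrium dialysis of 1 mg/mL microsomes for 6 h at 37 °C.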

[11] = Fraction unbound in Wistar rat liver microsomes incubated for 6 hrs by LC-MS/MS based equilibrium dialysis method; type: ADME; summary of the method: as §2
[12] = Fraction unbound in Wistar rat plasma incubated for 6 hrs by LC-MS/MS based equilibrium dialysis method; type: ADME, cell-free; summary of the method: as §2
[13] = Plasma concentration in Wistar rat at 10 mg/kg administered as single dose through oral gavage after 6 hrs by LC-MS/MS analysis; type: ADME, organism-based
Summary of the method: (§3)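 Single oral gavage dose to male Wistar rats in DMSO/7.5% succinylated gelatine (final 5% DMSO). Blood was drawn into EDTA at the lymphocyte-count timepoints. Plasma was prepared at 3000 g for 10 min at 4 °C and analysed by LC-MS/MS after protein precipitation.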

[14] = Plasma concentration in Wistar rat at 10 mg/kg administered as single dose through oral gavage after 24 hrs by LC-MS/MS analysis; type: ADME, organism-based; summary of the method: as §3
[15] = species: Rattus norvegicus; experiment: Intrinsic clearance in rat liver microsomes scaled to body weight; conditions: in vitro
[16] = Plasma concentration in Wistar rat at 10 mg/kg administered as single dose through oral gavage after 3 hrs by LC-MS/MS analysis; type: ADME, organism-based; summary of the method: as §3
[17] = Apparent oral clearance in Wistar rat plasma at 1 to 10 mg/kg administered through gavage by LC-MS/MS analysis; type: ADME, organism-based
Summary of the method: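 Male Wistar rats received a single oral gavage dose of compound dissolved in DMSO and added to 7.5% succinylated gelatine in water (final 5% DMSO). EDTA plasma was spun at 3000 g for 10 min at 4 °C and analysed by LC-MS/MS after protein precipitation. Oral clearance was estimated from the plasma concentration–time data. In vivo intrinsic clearance used the well-stirred liver model, assuming complete absorption.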

[18] = molecular target: T1, Sphingosine 1-phosphate receptor 1; experiment: Partial agonist activity at human recombinant S1PR1 expressed in CHO cells by receptor internalization assay; type: cell-based
[19] = Plasma concentration in Wistar rat at 10 mg/kg administered as single dose through oral gavage after 72 hrs by LC-MS/MS analysis; type: ADME, organism-based; summary of the method: as §3

T1 sequence (P21453 whole entry): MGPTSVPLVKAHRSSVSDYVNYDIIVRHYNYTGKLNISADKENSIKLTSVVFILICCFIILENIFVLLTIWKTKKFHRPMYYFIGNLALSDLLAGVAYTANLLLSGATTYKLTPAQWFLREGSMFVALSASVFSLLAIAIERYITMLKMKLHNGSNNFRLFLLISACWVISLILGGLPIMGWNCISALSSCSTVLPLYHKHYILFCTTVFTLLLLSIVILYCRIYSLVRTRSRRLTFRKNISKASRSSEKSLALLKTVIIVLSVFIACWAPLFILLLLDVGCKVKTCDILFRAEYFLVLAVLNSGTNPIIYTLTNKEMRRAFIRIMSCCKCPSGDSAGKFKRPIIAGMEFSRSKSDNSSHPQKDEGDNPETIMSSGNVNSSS
Sequence of Sphingosine 1-phosphate receptor 3 (Q99500 whole entry): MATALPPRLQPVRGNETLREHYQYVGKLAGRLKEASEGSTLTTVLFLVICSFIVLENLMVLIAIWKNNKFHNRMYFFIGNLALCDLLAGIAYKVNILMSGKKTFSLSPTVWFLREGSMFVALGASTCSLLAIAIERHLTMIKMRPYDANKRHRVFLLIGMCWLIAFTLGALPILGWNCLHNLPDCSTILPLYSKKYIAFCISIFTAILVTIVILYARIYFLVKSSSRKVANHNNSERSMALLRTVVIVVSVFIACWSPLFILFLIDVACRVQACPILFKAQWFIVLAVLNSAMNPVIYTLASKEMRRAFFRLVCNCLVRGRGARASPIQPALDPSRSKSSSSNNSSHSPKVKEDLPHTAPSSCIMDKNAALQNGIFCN

CCc1cc(-c2nc(-c3cc(C)c(OC[C@@H](O)CNC(=O)CO)c(CC)c3)no2)ccc1CN(C)C
Activity [1]: -61% | EC50 [2]: 0.48 µM | EC50 [3]: 0.0013 µM | logD [4]: 3.8 | Ratio EC50 [5]: 369 | Activity [6]: 27% | recovery at 6 h [7]: < 80% | Activity [8]: -56% | microsomal CLint at 1 µM [9]: 1010 µL/min/mg | CL free [10]: 9200 µL/min/mg | fraction unbound at 6 h [11]: 0.11 | fraction unbound at 6 h [12]: 0.005

CCc1cc(-c2noc(-c3cc(C)cc(CN(C)C)c3)n2)cc(C)c1OC[C@@H](O)CNC(=O)CO
Activity [1]: -37% | EC50 [2]: 2 µM | logD [4]: 2.8 | Activity [6]: 21% | Activity [8]: -44% | microsomal CLint at 1 µM [9]: > 1250 µL/min/mg | CL free [10]: > 4800 µL/min/mg | fraction unbound at 6 h [11]: 0.26 | fraction unbound at 6 h [12]: 0.029

CCc1cc(-c2noc(-c3cc(C)nc(CN(C)CC(C)C)c3)n2)cc(C)c1OC[C@@H](O)CNC(=O)CO
concentration at 6 h [13]: 0.176 µg/mL | Activity [1]: -75% | EC50 [2]: 0.56 µM | concentration at 24 h [14]: < 0.002 µg/mL | EC50 [3]: 0.0032 µM | CL [15]: 118.2 L/h/kg | logD [4]: 3.8 | Ratio EC50 [5]: 175 | Activity [6]: 1% | recovery at 6 h [7]: < 80% | Activity [8]: -80% | concentration at 3 h [16]: 0.385 µg/mL | microsomal CLint at 1 µM [9]: 197 µL/min/mg | CL/F [17]: 4.8 L/h/kg | CL free [10]: 1090 µL/min/mg | fraction unbound at 6 h [11]: 0.18 | fraction unbound at 6 h [12]: 0.004

CCc1cc(-c2noc(-c3cc(C)c(CN(C)C)s3)n2)cc(C)c1OC[C@@H](O)CNC(=O)CO
concentration at 6 h [13]: 0.031 µg/mL | Activity [1]: -56% | EC50 [2]: 0.66 µM | concentration at 24 h [14]: < 0.004 µg/mL | CL [15]: 876 L/h/kg | logD [4]: 3.2 | Activity [6]: 5% | Activity [8]: -64% | concentration at 3 h [16]: 0.106 µg/mL | microsomal CLint at 1 µM [9]: 1220 µL/min/mg | CL/F [17]: 16.5 L/h/kg | CL free [10]: 8100 µL/min/mg | fraction unbound at 6 h [11]: 0.15 | fraction unbound at 6 h [12]: 0.012

CCc1cc(-c2noc(-c3ccc(CN(C)CC(C)C)c(C)c3)n2)cc(C)c1OC[C@@H](O)CNC(=O)CO
EC50 [2]: 0.57 µM | EC50 [3]: 0.013 µM | logD [4]: > 4.1 | Ratio EC50 [5]: 44 | recovery at 6 h [7]: < 80% | microsomal CLint at 1 µM [9]: 74 µL/min/mg | fraction unbound at 6 h [11]: 0.001 | fraction unbound at 6 h [12]: < 0.001

CCc1cc(-c2noc(-c3cc(C)cc(CN(C)CC(C)C)c3)n2)cc(C)c1OC[C@@H](O)CNC(=O)CO
concentration at 6 h [13]: 1.12 µg/mL | Activity [1]: -53% | EC50 [2]: 0.1 µM | concentration at 24 h [14]: 0.342 µg/mL | EC50 [3]: 0.0021 µM | CL [15]: 79.8 L/h/kg | logD [4]: > 4.1 | Ratio EC50 [5]: 48 | Activity [6]: -44% | Activity [18]: inactive | Activity [8]: -52% | concentration at 72 h [19]: 0.0037 µg/mL | concentration at 3 h [16]: 1.38 µg/mL | microsomal CLint at 1 µM [9]: 20 µL/min/mg | CL/F [17]: 0.48 L/h/kg | CL free [10]: 740 µL/min/mg | fraction unbound at 6 h [11]: 0.027 | fraction unbound at 6 h [12]: < 0.001

CCCCN(C)Cc1cc(C)cc(-c2nc(-c3cc(C)c(OC[C@@H](O)CNC(=O)CO)c(CC)c3)no2)c1
Activity [1]: -57% | EC50 [2]: 0.425 µM | EC50 [3]: 0.0026 µM | logD [4]: > 4.1 | Ratio EC50 [5]: 163 | Activity [6]: -6% | recovery at 6 h [7]: < 80% | Activity [8]: -60% | microsomal CLint at 1 µM [9]: 183 µL/min/mg | CL free [10]: 7300 µL/min/mg | fraction unbound at 6 h [11]: 0.025 | fraction unbound at 6 h [12]: < 0.001

CCc1cc(-c2noc(-c3cc(C)cc(CN(C)CC)c3)n2)cc(C)c1OC[C@@H](O)CNC(=O)CO
Activity [1]: -58% | EC50 [2]: 1.25 µM | EC50 [3]: 0.0036 µM | logD [4]: 3.4 | Ratio EC50 [5]: 347 | Activity [6]: 24% | recovery at 6 h [7]: < 80% | Activity [8]: -57% | microsomal CLint at 1 µM [9]: > 1250 µL/min/mg | CL free [10]: > 5000 µL/min/mg | fraction unbound at 6 h [11]: 0.25 | fraction unbound at 6 h [12]: 0.012
